# Data published in ChEMBL document CHEMBL4052590, “Anti-Osteoporotic Activity of Harpagoside by Upregulation of the BMP2 and Wnt Signaling Pathways in Osteoblasts and Suppression of Differentiation in Osteoclasts” (J Nat Prod, 2017).
# The source made the active and inactive calls. No cut-off for these calls is given here.
# Experiments:
# MC3T3-E1 [1] = assay: Upregulation of ALP protein expression in 2 days differentiated mouse MC3T3-E1 cells up to 4 uM after 48 hrs in presence of ascorbic acid and beta-glycerophosphate by Western blot analysis; assay type: functional, cell-based
# MC3T3-E1 [2] = assay: Upregulation of OCN protein expression in mouse MC3T3-E1 cells up to 4 uM after 48 hrs in presence of ascorbic acid and beta-glycerophosphate by Western blot analysis; assay type: functional, cell-based
# Mus musculus [3] = species: Mus musculus; assay: Activation of Wnt signaling pathway in mouse MC3T3-E1 cells assessed as increase in Smad protein expression up to 4 uM after 48 hrs in presence of ascorbic acid and beta-glycerophosphate by Western blot analysis; assay type: cell-based
# Procedure, shortened: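 MC3T3-E1 cells given 400 μM ascorbic acid plus 5 mM β-glycerophosphate, exposed to test compound or not for 48 h. Lysed in boiling SDS sample buffer, protein measured by BCA. 40−50 μg of lysate run on 8% or 10% SDS-PAGE and transferred to PVDF. Blocked in 5% milk, probed with primary antibodies for 3 h at room temperature or overnight at 4 °C, detected by ECL.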
# Mus musculus [4] = species: Mus musculus; assay: Activation of Wnt signaling pathway in mouse MC3T3-E1 cells assessed as upregulation of cyclin D1 protein expression after 48 hrs in presence of ascorbic acid and beta-glycerophosphate by Western blot analysis; assay type: cell-based
# Procedure, shortened: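 MC3T3-E1 cells with 400 μM ascorbic acid and 5 mM β-glycerophosphate, with or without compound, for 48 h. Whole-cell lysates (40−50 μg, BCA) separated by SDS-PAGE, blotted to PVDF. c-Myc and cyclin D1 probed with primary antibodies, then secondary antibody for 90 min, read by chemiluminescence.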
# Osteoclast = assay: Inhibition of RANKL/M-CSF-induced osteoclast differentiation in mouse bone marrow-derived osteoclasts assessed as downregulation of c-Fos protein expression up to 4 uM after 48 hrs by Western blot analysis; assay type: functional, cell-based
# Procedure, shortened: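 Mouse bone marrow cells were taken from 4-week-old mice and primed 24 h in 30 ng/mL M-CSF. They were then given 100 ng/mL RANKL plus 30 ng/mL M-CSF, with or without compound, for 48 h. Lysates were made in boiling SDS buffer and quantified by BCA. 40–50 μg was run on SDS-PAGE and immunoblotted on PVDF with β-actin reference and ECL read-out.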
# Mus musculus [5] = assay: Anti-osteoporotic activity in ovariectomized ICR mouse assessed as increase in trabecular thickness in femur at 2 to 10 mg/kg, po after 12 weeks by microcomputed tomography; assay type: functional, organism-based
# Mus musculus [6] = assay: Decrease in OVX-induced increase in body weight in ICR mouse at 2 to 10 mg/kg, po for 12 weeks; assay type: functional, organism-based
# Mus musculus [7] = assay: Effect on alkaline phosphatase activity in serum of OVX-induced bone loss ICR mouse model at 5 mg/kg, po for 12 weeks using p-NPP as substrate (reference value: 84.9 +/- 4.2 U/L); assay type: functional
# Mus musculus [8] = assay: Effect on alkaline phosphatase activity in serum of OVX-induced bone loss ICR mouse model at 10 mg/kg, po for 12 weeks using p-NPP as substrate (reference value: 84.9 +/- 4.2 U/L); assay type: functional
# Mus musculus [9] = assay: Effect on TRAP activity in serum of OVX-induced bone loss ICR mouse model at 2 mg/kg, po for 12 weeks (reference value: 19.8 +/- 1.0 U/L); assay type: functional
# Mus musculus [10] = assay: Effect on C-terminal telopeptide level in serum of OVX-induced bone loss ICR mouse model at 2 mg/kg, po for 12 weeks by ELISA (reference value: 95.7 +/- 3.8 ng/ml); assay type: functional
# MC3T3-E1 [11] = assay: Upregulation of OPN protein expression in 2 days differentiated mouse MC3T3-E1 cells up to 4 uM after 48 hrs in presence of ascorbic acid and beta-glycerophosphate by Western blot analysis; assay type: functional, cell-based
# MC3T3-E1 [12] = assay: Increase in OPG to RANKL mRNA expression ratio in mouse MC3T3-E1 cells up to 4 uM after 48 hrs in presence of ascorbic acid and beta-glycerophosphate by real-time PCR analysis; assay type: functional, cell-based
# Procedure, shortened: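 MC3T3-E1 cells stimulated with 400 μM ascorbic acid and 5 mM β-glycerophosphate, with or without compound, 48 h. TRIzol RNA, real-time RT-PCR: 40 cycles of 95 °C 20 s, 56 °C 20 s, 72 °C 30 s. Ct of each transcript […] β-actin Ct, expressed relative to control samples.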
structure (smiles),measurement,setting,value
C[C@]1(OC(=O)/C=C/c2ccccc2)C[C@@H](O)[C@]2(O)C=CO[C@@H](O[C@@H]3O[C@H](CO)[C@@H](O)[C@H](O)[C@H]3O)[C@@H]21 [HARPAGOSIDE],Activity,MC3T3-E1 [1],Dose-dependent effect
same,Activity,MC3T3-E1 [2],Active
same,Activity,Mus musculus [3],Active
same,Activity,Mus musculus [4],Dose-dependent effect
same,inhibition,Osteoclast,Active
same,Activity,Mus musculus [5],Active
same,Activity,Mus musculus [6],Active
same,Activity,Mus musculus [7],82.6 U/L
same,Activity,Mus musculus [8],78.8 U/L
same,Activity,Mus musculus [9],10.4 U/L
same,Activity,Mus musculus [10],88.5 ng/mL
same,Activity,MC3T3-E1 [11],Dose-dependent effect
same,Activity,MC3T3-E1 [12],Active
